# Test: Measurement of phenolics in plasma
# Type: in vivo
# Details: 2 months old male mice fed diet containing 25% dried plum for 4 weeks
# In short: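 Male C57Bl/6 mice, 2 months old, fed control AIN-93G or diet with 25% test material for 4 weeks (n=8/group). At euthanasia, blood was drawn into lithium-heparin tubes and spun at 6500 rpm for 10 min at 4°C. Plasma was acidified 4:1 with 1% ascorbic acid in saline, purged with nitrogen and stored at −80°C. Quercetin glycosides and caffeic and gallic acid derivatives were profiled by LC/TOF-MS.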
"plasma concentration, CMin","plasma concentration, Caverage",SMILES
420 nM,1390 ± 310 nM,COc1ccc(CCC(=O)O)cc1O[C@@H]1O[C@H](C(=O)O)[C@@H](O)[C@H](O)[C@H]1O [Dihydroisoferulic acid 3-O-glucuronide]
20 nM,800 ± 210 nM,COc1ccc(/C=C/C(=O)O)cc1O[C@@H]1O[C@H](C(=O)O)[C@@H](O)[C@H](O)[C@H]1O [Isoferulic acid 3-O-glucuronide]
3270 nM,4990 ± 440 nM,COc1cc(CCC(=O)O)ccc1O[C@@H]1O[C@H](C(=O)O)[C@@H](O)[C@H](O)[C@H]1O [Dihydroferulic acid 4-O-glucuronide]

SMILES,"plasma concentration, CMin","plasma concentration, Caverage"
COc1cc(/C=C/C(=O)O)ccc1O[C@@H]1O[C@H](C(=O)O)[C@@H](O)[C@H](O)[C@H]1O [Ferulic acid 4-O-glucuronide],1100 nM,3060 ± 450 nM

# — publication PMC7413021 (The Journal of nutritional biochemistry, 2016)
